Results as given in ChEMBL document CHEMBL3525971 (Drug Metab Dispos, 2011).

How the values were obtained:
[1] = Fraction unbound in pig plasma; format: ADME, cell-free, Sus scrofa
Summary of the method: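 Femoral-vein plasma drawn at 30 and 300 min. […] Unbound and total plasma concentrations measured by HPLC-UV at 210 nm after precipitation and solid-phase extraction, with testosterone as internal standard. Calibration range 0.003-1 µM; fraction unbound taken as Cu/Cp.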

[2] = Biliary excretion in castrated pig assessed as fraction of the dose excreted at 0.8 mg/kg administered as intrajejunal dose 20 mins after ketoconazole administration measured during 6 hrs sampling by UPLC-tandem mass spectrometry; format: ADME, organism-based, Sus scrofa; set-up: dose 0.8 mg/kg; details: male, bile, read-out: Drug excretion
[3] = Ratio of AUC in bile to plasma withdrawn from hepatic vein in castrated pig at 0.8 mg/kg administered as intrajejunal dose by UPLC-tandem mass spectrometry; format: ADME, organism-based, Sus scrofa; set-up: dose 0.8 mg/kg; details: male, read-out: Ratio AUC
Summary of the method: (§1)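 Bile collected 0-6 h and weighed; portal and hepatic vein plasma sampled. UPLC-MS/MS quantification against finasteride-d9 in SRM mode. Bile/plasma AUC ratio calculated per vein.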

[4] = Ratio of AUC in bile to plasma withdrawn from portal vein in castrated pig at 0.8 mg/kg administered as intrajejunal dose 20 mins after ketoconazole administration by UPLC-tandem mass spectrometry; format: ADME, organism-based, Sus scrofa; set-up: dose 0.8 mg/kg; details: male, read-out: Ratio AUC; summary of the method: as §1
Plasma [5] = assay: Drug metabolism in castrated pig plasma withdrawn from hepatic vein assessed as omega-hydroxy finasteride metabolite formation by UPLC-tandem mass spectrometry; format: ADME, cell-free, Sus scrofa
Summary of the method: (§2)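 Plasma sampled 0-6 h from portal, hepatic and femoral veins. Analysed by acetonitrile precipitation with finasteride-d9 internal standard, then UPLC-MS/MS in SRM mode, m/z 389.41 → 271.94 for the ω-hydroxy metabolite.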

[6] = Terminal half life in castrated pig plasma withdrawn from femoral vein at 0.8 mg/kg administered as intrajejunal dose 20 mins after ketoconazole administration by UPLC-tandem mass spectrometry; format: ADME, organism-based, Sus scrofa; set-up: dose 0.8 mg/kg; details: male, read-out: beta t1/2 (converted)
Summary of the method: (§3)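 Portal, hepatic and femoral vein plasma sampled over 6 h and assayed by UPLC-MS/MS. Tmax read directly from the profiles. Terminal t1/2 calculated as ln2/λz by non- or compartmental analysis; values below LLOQ after Cmax excluded.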

[7] = Total plasma clearance in human; format: ADME, organism-based
Plasma [8] = assay: Drug metabolism in castrated pig plasma withdrawn from portal vein assessed as omega-hydroxy finasteride metabolite formation by UPLC-tandem mass spectrometry; format: ADME, cell-free, Sus scrofa; summary of the method: as §2
Plasma [9] = assay: Drug metabolism in castrated pig plasma withdrawn from femoral vein assessed as omega-hydroxy finasteride metabolite formation by UPLC-tandem mass spectrometry; format: ADME, cell-free, Sus scrofa; summary of the method: as §2
[10] = Biliary excretion in castrated pig assessed as unchanged drug level at 0.2 mg/kg, iv measured during 6 hrs sampling by UPLC-tandem mass spectrometry; format: ADME, organism-based, Sus scrofa, Bile; set-up: dose 0.2 mg/kg, route intravenous; details: in vivo
[11] = Apparent biliary clearance in castrated pig at 0.8 mg/kg administered as intrajejunal dose 20 mins after ketoconazole administration by UPLC-tandem mass spectrometry; format: ADME, organism-based, Sus scrofa, Bile; set-up: dose 0.8 mg/kg; details: in vivo, other
[12] = Terminal half life in castrated pig plasma withdrawn from hepatic vein at 0.8 mg/kg administered as intrajejunal dose 20 mins after ketoconazole administration by UPLC-tandem mass spectrometry; format: ADME, organism-based, Sus scrofa; set-up: dose 0.8 mg/kg; details: male, read-out: beta t1/2 (converted); summary of the method: as §3
[13] = Ratio of AUC in bile to plasma withdrawn from portal vein in castrated pig at 0.8 mg/kg administered as intrajejunal dose by UPLC-tandem mass spectrometry; format: ADME, organism-based, Sus scrofa; set-up: dose 0.8 mg/kg; details: male, read-out: Ratio AUC; summary of the method: as §1
[14] = Tmax in castrated pig plasma withdrawn from portal vein at 0.8 mg/kg administered as intrajejunal dose 20 mins after ketoconazole administration by UPLC-tandem mass spectrometry; format: ADME, organism-based, Sus scrofa; set-up: dose 0.8 mg/kg; details: male; summary of the method: as §3
[15] = Ratio of AUC in bile to plasma withdrawn from hepatic vein in castrated pig at 0.2 mg/kg, iv by UPLC-tandem mass spectrometry; format: ADME, organism-based, Sus scrofa; set-up: dose 0.2 mg/kg, route intravenous; details: male, read-out: Ratio AUC
Summary of the method: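 Bile collected 0-6 h and weighed; portal and hepatic vein plasma sampled. Analytes quantified by UPLC-MS/MS (finasteride-d9 internal standard, SRM). Bile AUC divided by plasma AUC for each vein.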

[16] = AUC (0 to 6 hrs) in castrated pig bile at 0.8 mg/kg administered as intrajejunal dose 20 mins after ketoconazole administration by UPLC-tandem mass spectrometry; format: ADME, organism-based, Sus scrofa; set-up: time < 6 hr, route […], dose 0.8 mg/kg; details: male
Sus scrofa = assay: Absorption rate constant in castrated pig plasma withdrawn from portal vein at 0.8 mg/kg administered as intrajejunal dose 20 mins after ketoconazole administration by UPLC-tandem mass spectrometry; format: ADME, organism-based; set-up: dose 0.8 mg/kg; details: in vivo, other
[17] = Cmax in castrated pig plasma withdrawn from hepatic vein at 0.8 mg/kg administered as intrajejunal dose 20 mins after ketoconazole administration by UPLC-tandem mass spectrometry; format: ADME, organism-based, Sus scrofa; set-up: dose 0.8 mg/kg; details: male
Summary of the method: (§4)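 Where ketoconazole was co-dosed, it was given at 10 mg/kg at the same jejunal site 20 min before. Plasma protein-precipitated with acetonitrile and analysed by UPLC-MS/MS (finasteride-d9). AUC0-6h, Cmax and t1/2 (ln2/λz) were derived by non- or compartmental analysis.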

[18] = Drug excretion in castrated pig urine assessed as omega-hydroxy finasteride metabolite formation by UPLC-tandem mass spectrometry; format: ADME, tissue-based, Sus scrofa
[19] = Cmax in castrated pig plasma withdrawn from hepatic vein at 0.8 mg/kg administered as intrajejunal dose by UPLC-tandem mass spectrometry; format: ADME, organism-based, Sus scrofa; set-up: dose 0.8 mg/kg; details: male; summary of the method: as §4
[20] = Biliary excretion in castrated pig assessed as fraction of the dose excreted at 0.2 mg/kg, iv measured during 6 hrs sampling by UPLC-tandem mass spectrometry; format: ADME, organism-based, Sus scrofa; set-up: dose 0.2 mg/kg, route intravenous; details: male, bile, read-out: Drug excretion
[21] = AUC (0 to 6 hrs) in castrated pig plasma withdrawn from portal vein at 0.8 mg/kg administered as intrajejunal dose 20 mins after ketoconazole administration by UPLC-tandem mass spectrometry; format: ADME, organism-based, Sus scrofa; set-up: time < 6 hr, dose 0.8 mg/kg; details: male; summary of the method: as §4
[22] = Renal clearance in castrated pig at 0.8 mg/kg, administered as intrajejunal dose by UPLC-tandem mass spectrometry; format: ADME, organism-based, Sus scrofa, Kidney; set-up: dose 0.8 mg/kg; details: male, in vivo
Summary of the method: (§5)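 Urine collected 0-360 min into a closed bag, weighed and frozen at -20°C. […] Doses: iv 0.2 mg/kg bolus via central vein catheter (n=3), or ij 0.8 mg/kg alone or 20 min after ij ketoconazole 10 mg/kg (n=5). Renal clearance derived from the amount excreted in urine over 0-6 h.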

[23] = AUC (0 to 6 hrs) in castrated pig plasma withdrawn from hepatic vein at 0.8 mg/kg administered as intrajejunal dose by UPLC-tandem mass spectrometry; format: ADME, organism-based, Sus scrofa; set-up: time < 6 hr, dose 0.8 mg/kg; details: male; summary of the method: as §4
[24] = Drug excretion in castrated pig urine assessed as fraction of the dose excreted at 0.8 mg/kg administered as intrajejunal dose measured during 6 hrs sampling by UPLC-tandem mass spectrometry; format: ADME, organism-based, Sus scrofa; set-up: dose 0.8 mg/kg; details: male, read-out: Drug excretion
[25] = Total plasma clearance in castrated pig at 0.2 mg/kg, iv by UPLC-tandem mass spectrometry; format: ADME, organism-based, Sus scrofa; set-up: dose 0.2 mg/kg, route intravenous; details: male
Summary of the method: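 Femoral plasma assayed over 0-6 h by UPLC-MS/MS. CL calculated as dose/AUCVF,0-6h; Vss calculated as MRT × CL, with MRT = AUMC0-6h/AUC0-6h.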

[26] = Tmax in castrated pig plasma withdrawn from hepatic vein at 0.8 mg/kg administered as intrajejunal dose by UPLC-tandem mass spectrometry; format: ADME, organism-based, Sus scrofa; set-up: dose 0.8 mg/kg; details: male; summary of the method: as §3
[27] = Biliary excretion in castrated pig assessed as unchanged drug level at 0.8 mg/kg administered as intrajejunal dose 20 mins after ketoconazole administration measured during 6 hrs sampling by UPLC-tandem mass spectrometry; format: ADME, organism-based, Sus scrofa, Bile; set-up: dose 0.8 mg/kg; details: in vivo, other
[28] = Drug excretion in castrated pig urine assessed as fraction of the dose excreted at 0.2 mg/kg, iv measured during 6 hrs sampling by UPLC-tandem mass spectrometry; format: ADME, organism-based, Sus scrofa; set-up: dose 0.2 mg/kg, route intravenous; details: male, read-out: Drug excretion
[29] = Biliary excretion in castrated pig assessed as unchanged drug level at 0.8 mg/kg administered as intrajejunal dose measured during 6 hrs sampling by UPLC-tandem mass spectrometry; format: ADME, organism-based, Sus scrofa, Bile; set-up: dose 0.8 mg/kg; details: in vivo, other
[30] = Renal clearance in castrated pig at 0.8 mg/kg, administered as intrajejunal dose 20 mins after ketoconazole administration by UPLC-tandem mass spectrometry; format: ADME, organism-based, Sus scrofa, Kidney; set-up: dose 0.8 mg/kg; details: male, in vivo; summary of the method: as §5

Structure (SMILES): CC(C)(C)NC(=O)[C@H]1CC[C@H]2[C@@H]3CC[C@H]4NC(=O)C=C[C@]4(C)[C@H]3CC[C@]12C [FINASTERIDE]
- fraction unbound [1]: 0.17
- dose excreted [2]: 0.18%
- Kp [3]: 14
- Kp at 20 min [4]: 0.7
- Drug metabolism (Plasma [5]): metabolite_not_detected
- half-life [6]: 4 h
- clearance [7]: 3360 mL/day/kg
- Drug metabolism (Plasma [8]): metabolite_not_detected
- Drug metabolism (Plasma [9]): metabolite_not_detected
- Ae [10]: 0.032 µmol
- CL(app) [11]: 14 mL/day/kg
- half-life [12]: 3.6 h
- Kp [13]: 0.9
- Tmax [14]: 0.3 h
- Kp [15]: 7
- AUC(0-t) at 6 h [16]: 4.2 µM·h
- ka (Sus scrofa): 29 h⁻¹
- Cmax [17]: 1400 nM
- Drug excretion [18]: metabolite_not_detected
- Cmax [19]: 1000 nM
- dose excreted at 6 h [20]: 0.19%
- AUC(0-t) at 6 h [21]: 6.3 µM·h
- CL renal [22]: 7.2 mL/day/kg
- AUC(0-t) at 6 h [23]: 1.6 µM·h
- dose excreted at 6 h [24]: 0.02%
- clearance [25]: 10100 mL/day/kg
- Tmax [26]: 0.5 h
- Ae [27]: 0.09 µmol
- dose excreted at 6 h [28]: 0.12%
- Ae [29]: 0.03 µmol
- CL renal at 20 min [30]: 8.64 mL/day/kg
